# Test system: U2OS
# Assay: Multiplex assay against U2OS
# Assay type: toxicity, cell-based
# Conditions: human
# Method in brief: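 Live cells were stained at seeding with Hoechst33342, BioTracker Green Microtubule Cytoskeleton Dye, MitoTracker Red and Annexin V Alexa Fluor 680. Following compound addition, they were imaged on a CQ1 microscope at 37°C and 5% CO2 and gated by CellPathfinder machine learning into Hoechst high-intensity objects or normal cells, with normal cells split into healthy, pyknosed or fragmented nuclei and pyknosed cells into mitotic or apoptotic. Tubulin, mitochondrial-mass and membrane-permeability phenotypes are per cents of healthy-nucleus cells.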
# [1] = 12 h, 1 µM, compound concentration 1 uM, replicate 1
# [2] = 12 h, 1 µM, compound concentration 1 uM, replicate 2
# [3] = 12 h, 10 µM, compound concentration 10 uM, replicate 1
# [4] = 12 h, 10 µM, compound concentration 10 uM, replicate 2
# [5] = 24 h, 1 µM, compound concentration 1 uM, replicate 1
# [6] = 24 h, 1 µM, compound concentration 1 uM, replicate 2
# [7] = 24 h, 10 µM, compound concentration 10 uM, replicate 1
# [8] = 24 h, 10 µM, compound concentration 10 uM, replicate 2
# [9] = 48 h, 1 µM, compound concentration 1 uM, replicate 1
# [10] = 48 h, 1 µM, compound concentration 1 uM, replicate 2
# [11] = 48 h, 10 µM, compound concentration 10 uM, replicate 1
# [12] = 48 h, 10 µM, compound concentration 10 uM, replicate 2
smiles,measurement,setting,value
CC(C)(C)c1cc(NC(=O)Nc2ccc(-c3cn4c(n3)sc3cc(OCCN5CCOCC5)ccc34)cc2)no1 [QUIZARTINIB],Population Apoptotic (%),[1],48%
same,Population Fragmented Nuclei (%),[1],24%
same,Population Healthy Nuclei (%),[1],61%
same,Population Hoechst High Intensity Objects (%),[1],6%
same,Population Membrane Permeable-Phenotype (%),[1],13%
same,Population Mitochondria Different-Phenotype (%),[1],4%
same,Population Mitotic Cells (%),[1],51%
same,Population Normal (%),[1],93%
same,Population Pyknosed Nuclei (%),[1],14%
same,Population Tubulin-Different-Phenotype (%),[1],8%
same,Total Cell Count,[1],213
same,Population Apoptotic (%),[2],78%
same,Population Fragmented Nuclei (%),[2],17%
same,Population Healthy Nuclei (%),[2],70%
same,Population Hoechst High Intensity Objects (%),[2],1%
same,Population Membrane Permeable-Phenotype (%),[2],6%
same,Population Mitochondria Different-Phenotype (%),[2],6%
same,Population Mitotic Cells (%),[2],21%
same,Population Normal (%),[2],98%
same,Population Pyknosed Nuclei (%),[2],11%
same,Population Tubulin-Different-Phenotype (%),[2],4%
same,Total Cell Count,[2],119
same,Population Apoptotic (%),[3],58%
same,Population Fragmented Nuclei (%),[3],30%
same,Population Healthy Nuclei (%),[3],47%
same,Population Hoechst High Intensity Objects (%),[3],13%
same,Population Membrane Permeable-Phenotype (%),[3],85%
same,Population Mitochondria Different-Phenotype (%),[3],26%
same,Population Mitotic Cells (%),[3],41%
same,Population Normal (%),[3],86%
same,Population Pyknosed Nuclei (%),[3],21%
same,Population Tubulin-Different-Phenotype (%),[3],76%
same,Total Cell Count,[3],197
same,Population Apoptotic (%),[4],23%
same,Population Fragmented Nuclei (%),[4],11%
same,Population Healthy Nuclei (%),[4],65%
same,Population Hoechst High Intensity Objects (%),[4],6%
same,Population Membrane Permeable-Phenotype (%),[4],62%
same,Population Mitochondria Different-Phenotype (%),[4],33%
same,Population Mitotic Cells (%),[4],76%
same,Population Normal (%),[4],94%
same,Population Pyknosed Nuclei (%),[4],22%
same,Population Tubulin-Different-Phenotype (%),[4],54%
same,Total Cell Count,[4],100
same,Population Apoptotic (%),[5],57%
same,Population Fragmented Nuclei (%),[5],25%
same,Population Healthy Nuclei (%),[5],56%
same,Population Hoechst High Intensity Objects (%),[5],2%
same,Population Membrane Permeable-Phenotype (%),[5],15%
same,Population Mitochondria Different-Phenotype (%),[5],8%
same,Population Mitotic Cells (%),[5],42%
same,Population Normal (%),[5],97%
same,Population Pyknosed Nuclei (%),[5],17%
same,Population Tubulin-Different-Phenotype (%),[5],7%
same,Total Cell Count,[5],234
same,Population Apoptotic (%),[6],62%
same,Population Fragmented Nuclei (%),[6],15%
same,Population Healthy Nuclei (%),[6],72%
same,Population Hoechst High Intensity Objects (%),[6],0%
same,Population Membrane Permeable-Phenotype (%),[6],9%
same,Population Mitochondria Different-Phenotype (%),[6],4%
same,Population Mitotic Cells (%),[6],37%
same,Population Normal (%),[6],99%
same,Population Pyknosed Nuclei (%),[6],12%
same,Population Tubulin-Different-Phenotype (%),[6],5%
same,Total Cell Count,[6],134
same,Population Apoptotic (%),[7],63%
same,Population Fragmented Nuclei (%),[7],34%
same,Population Healthy Nuclei (%),[7],34%
same,Population Hoechst High Intensity Objects (%),[7],11%
same,Population Membrane Permeable-Phenotype (%),[7],55%
same,Population Mitochondria Different-Phenotype (%),[7],38%
same,Population Mitotic Cells (%),[7],36%
same,Population Normal (%),[7],88%
same,Population Pyknosed Nuclei (%),[7],30%
same,Population Tubulin-Different-Phenotype (%),[7],45%
same,Total Cell Count,[7],195
same,Population Apoptotic (%),[8],51%
same,Population Fragmented Nuclei (%),[8],10%
same,Population Healthy Nuclei (%),[8],58%
same,Population Hoechst High Intensity Objects (%),[8],2%
same,Population Membrane Permeable-Phenotype (%),[8],40%
same,Population Mitochondria Different-Phenotype (%),[8],32%
same,Population Mitotic Cells (%),[8],48%
same,Population Normal (%),[8],97%
same,Population Tubulin-Different-Phenotype (%),[8],30%
same,Total Cell Count,[8],96
same,Population Apoptotic (%),[9],60%
same,Population Fragmented Nuclei (%),[9],21%
same,Population Healthy Nuclei (%),[9],61%
same,Population Hoechst High Intensity Objects (%),[9],3%
same,Population Membrane Permeable-Phenotype (%),[9],7%
same,Population Mitochondria Different-Phenotype (%),[9],2%
same,Population Mitotic Cells (%),[9],39%
same,Population Normal (%),[9],96%
same,Population Pyknosed Nuclei (%),[9],16%
same,Population Tubulin-Different-Phenotype (%),[9],3%
same,Total Cell Count,[9],297
same,Population Apoptotic (%),[10],73%
same,Population Fragmented Nuclei (%),[10],16%
same,Population Healthy Nuclei (%),[10],72%
same,Population Hoechst High Intensity Objects (%),[10],2%
same,Population Membrane Permeable-Phenotype (%),[10],9%
same,Population Mitochondria Different-Phenotype (%),[10],7%
same,Population Mitotic Cells (%),[10],26%
same,Population Normal (%),[10],97%
same,Population Pyknosed Nuclei (%),[10],10%
same,Population Tubulin-Different-Phenotype (%),[10],6%
same,Total Cell Count,[10],180
same,Population Apoptotic (%),[11],72%
same,Population Fragmented Nuclei (%),[11],33%
same,Population Healthy Nuclei (%),[11],25%
same,Population Hoechst High Intensity Objects (%),[11],9%
same,Population Membrane Permeable-Phenotype (%),[11],41%
same,Population Mitochondria Different-Phenotype (%),[11],33%
same,Population Mitotic Cells (%),[11],27%
same,Population Normal (%),[11],90%
same,Population Pyknosed Nuclei (%),[11],40%
same,Population Tubulin-Different-Phenotype (%),[11],33%
same,Total Cell Count,[11],219
same,Population Apoptotic (%),[12],56%
same,Population Fragmented Nuclei (%),[12],19%
same,Population Healthy Nuclei (%),[12],48%
same,Population Hoechst High Intensity Objects (%),[12],5%
same,Population Membrane Permeable-Phenotype (%),[12],35%
same,Population Mitotic Cells (%),[12],43%
same,Population Normal (%),[12],94%
same,Population Pyknosed Nuclei (%),[12],32%
same,Population Tubulin-Different-Phenotype (%),[12],28%
same,Total Cell Count,[12],98

# From ChEMBL document CHEMBL5058577, “EUbOPEN Chemogenomics Library 2 (Multiplex)” (2022)
